Test [1] deals with T1, Nuclear factor erythroid 2-related factor 2 (Homo sapiens, UniProt Q16236).
T1 sequence (Q16236 whole entry): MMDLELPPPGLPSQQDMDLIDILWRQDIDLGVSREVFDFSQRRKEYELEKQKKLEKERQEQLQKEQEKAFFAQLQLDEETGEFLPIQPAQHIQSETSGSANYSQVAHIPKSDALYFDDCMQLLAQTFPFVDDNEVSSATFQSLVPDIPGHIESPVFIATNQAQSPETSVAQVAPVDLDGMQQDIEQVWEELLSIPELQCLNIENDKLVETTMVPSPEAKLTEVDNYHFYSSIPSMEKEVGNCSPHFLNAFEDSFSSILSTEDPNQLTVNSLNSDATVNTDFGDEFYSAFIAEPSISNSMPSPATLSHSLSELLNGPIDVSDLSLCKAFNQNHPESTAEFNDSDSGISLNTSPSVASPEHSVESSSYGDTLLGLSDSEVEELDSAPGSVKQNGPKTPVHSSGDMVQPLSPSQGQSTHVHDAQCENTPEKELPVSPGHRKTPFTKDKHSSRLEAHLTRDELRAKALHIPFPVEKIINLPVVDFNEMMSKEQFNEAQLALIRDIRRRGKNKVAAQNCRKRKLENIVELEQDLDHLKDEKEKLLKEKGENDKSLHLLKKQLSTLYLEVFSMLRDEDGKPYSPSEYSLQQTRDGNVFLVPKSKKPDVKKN
Kind of test: Activation of Nrf2 (unknown origin) expressed in human HaCaT-ARE-luc cells after 6 hrs by luciferase reporter gene assay. The gist of the method:
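HaCaT-ARE-Luc keratinocytes in DMEM with 10% FBS, 37 °C, 5% CO2, exposed to compounds for 6 h. Cells then washed with PBS and lysed (Tris-phosphate pH 7.8, MgCl2, DTT, Triton X-100, glycerol, 15 min RT). Luciferase RLU read on the supernatant and EC50 derived. Mean of at least five independent experiments.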

The target in test [2] is Signal transducer and activator of transcription 3 (Homo sapiens, UniProt P40763). Briefly: Inhibition of IFN-gamma stimulated STAT3 (unknown origin) expressed in human HeLa cells after 6 hrs by luciferase reporter gene assay. The method, boiled down:
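HeLa-STAT3-Luc cells stimulated with γIFN (20 IU/mL) with or without compounds for 6 h. PBS-washed cells lysed 15 min at room temperature and luciferase RLU measured. Values expressed as percent inhibition of IFN-γ-induced activity (taken as 100%). Mean of at least five independent experiments.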
On the technique in general: A reporter such as luciferase makes a cellular process visible.

Consider 18 compounds from BindingDB's records for doi:10.1021/acs.jnatprod.7b00271 (University of Eastern Piedmont, 2017).

Signal transducer and activator of transcription 3, sequence (P40763 whole entry): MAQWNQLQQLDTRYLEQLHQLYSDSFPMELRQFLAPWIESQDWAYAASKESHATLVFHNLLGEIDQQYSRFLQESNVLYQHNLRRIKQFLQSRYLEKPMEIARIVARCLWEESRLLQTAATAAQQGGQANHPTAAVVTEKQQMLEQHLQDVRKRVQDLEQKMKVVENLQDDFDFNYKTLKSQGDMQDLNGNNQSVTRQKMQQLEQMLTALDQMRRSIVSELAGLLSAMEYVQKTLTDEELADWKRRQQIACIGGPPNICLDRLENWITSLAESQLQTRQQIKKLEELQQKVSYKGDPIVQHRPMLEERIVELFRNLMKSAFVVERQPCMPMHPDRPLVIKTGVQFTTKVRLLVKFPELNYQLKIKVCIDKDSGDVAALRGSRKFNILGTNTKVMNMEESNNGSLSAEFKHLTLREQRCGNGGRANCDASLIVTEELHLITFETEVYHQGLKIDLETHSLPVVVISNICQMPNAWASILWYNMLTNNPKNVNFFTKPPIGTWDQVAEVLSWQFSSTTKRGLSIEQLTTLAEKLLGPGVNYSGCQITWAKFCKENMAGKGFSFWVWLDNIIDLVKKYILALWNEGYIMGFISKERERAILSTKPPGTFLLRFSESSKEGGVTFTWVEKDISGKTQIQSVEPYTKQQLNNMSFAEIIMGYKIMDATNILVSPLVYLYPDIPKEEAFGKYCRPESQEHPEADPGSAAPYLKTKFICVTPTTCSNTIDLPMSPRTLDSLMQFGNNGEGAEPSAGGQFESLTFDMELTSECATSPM

By EC50 is commonly meant the midpoint of the concentration-response curve. A lower EC50 goes with a more potent agent. For orientation: IC50 means the concentration at which inhibition is half-maximal. A lower IC50 goes with greater potency in that assay. Turning to `COC(=O)[C@]12CCC(C)(C)C[C@H]1C1=CC[C@@H]3[C@@]4(C)C=C(I)C(=O)C(C)(C)[C@@H]4CC[C@@]3(C)[C@]1(C)CC2`, the EC50 in test [1] is greater than 25 µM. Besides, in test [2], the half-maximal inhibitory concentration (IC50) is greater than 25 µM.
On to `COC(=O)[C@]12CCC(C)(C)C[C@H]1C1=CC[C@@H]3[C@@]4(C)CC(C#N)=C(O)C(C)(C)[C@@H]4CC[C@@]3(C)[C@]1(C)CC2`, for which, in test [1], the EC50 is greater than 25 µM. Moreover, in test [2], the concentration for half-maximal inhibition (IC50) is greater than 25 µM.
`COC(=O)[C@]12CCC(C)(C)C[C@H]1C1=CC[C@@H]3[C@@]4(C)C=C(c5ccc(C#N)cc5)C(=O)C(C)(C)[C@@H]4CC[C@@]3(C)[C@]1(C)CC2` gave a half-maximal effective concentration (EC50) in test [1] greater than 25 µM. In addition, the IC50 in test [2] is greater than 25 µM.
For `COC(=O)[C@]12CCC(C)(C)C[C@H]1C1=CC[C@@H]3[C@@]4(C)CCC(=O)C(C)(C)[C@@H]4CC[C@@]3(C)[C@]1(C)CC2`, in test [1], the EC50 was greater than 25 µM. The compound also showed an IC50 in test [2] greater than 25 µM.
On to `COC(=O)[C@]12CCC(C)(C)C[C@H]1C1=CC[C@@H]3[C@@]4(C)C=C(Br)C(=O)C(C)(C)[C@@H]4CC[C@@]3(C)[C@]1(C)CC2`, for which, in test [1], the EC50 came out at 11.5 µM. In test [2], the concentration for half-maximal inhibition (IC50) is greater than 25 µM.
In the same order, the values of `COC(=O)[C@]12CCC(C)(C)C[C@H]1C1=CC[C@@H]3[C@@]4(C)C=C(c5ccccc5)C(=O)C(C)(C)[C@@H]4CC[C@@]3(C)[C@]1(C)CC2` are greater than 25 µM and greater than 25 µM.
Take `COC(=O)[C@]12CCC(C)(C)C[C@H]1C1=CC[C@@H]3[C@@]4(C)C=C(C#Cc5ccccc5)C(=O)C(C)(C)[C@@H]4CC[C@@]3(C)[C@]1(C)CC2`: in test [1], the concentration giving a half-maximal response (EC50) is greater than 25 µM. This compound yielded an IC50 in test [2] greater than 25 µM.
Take `COC(=O)C1=C[C@]2(C)[C@H]3CC=C4[C@@H]5CC(C)(C)CC[C@]5(C(=O)OC)CC[C@@]4(C)[C@]3(C)CC[C@H]2C(C)(C)C1=O`: the EC50 in test [1] is greater than 25 µM. In test [2], this compound gave an IC50 greater than 25 µM.
In turn, `COC(=O)[C@]12CCC(C)(C)C[C@H]1C1=CC[C@@H]3[C@@]4(C)C=C(OC(C)=O)C(=O)C(C)(C)[C@@H]4CC[C@@]3(C)[C@]1(C)CC2` gave an EC50 in test [1] greater than 25 µM. In addition, the IC50 in test [2] is greater than 25 µM.
As for `COC(=O)[C@]12CCC(C)(C)C[C@H]1C1=CC[C@@H]3[C@@]4(C)Cc5cnoc5C(C)(C)[C@@H]4CC[C@@]3(C)[C@]1(C)CC2`, the EC50 in test [1] is greater than 25 µM. This compound returned a half-maximal inhibitory concentration (IC50) in test [2] greater than 25 µM.
For the compound `COC(=O)[C@]12CCC(C)(C)C[C@H]1C1=CC[C@@H]3[C@@]4(C)C=CC(=O)C(C)(C)[C@@H]4CC[C@@]3(C)[C@]1(C)CC2`, the EC50 in test [1] was greater than 25 µM. In addition, in test [2], the half-inhibitory concentration (IC50) is greater than 25 µM.
In the case of `CCOC(=O)/C=C/C1=C[C@]2(C)[C@H]3CC=C4[C@@H]5CC(C)(C)CC[C@]5(C(=O)OC)CC[C@@]4(C)[C@]3(C)CC[C@H]2C(C)(C)C1=O`, in test [1], the EC50 was greater than 25 µM. For the same compound, in test [2], the IC50 is greater than 25 µM.
In test [1], `COC(=O)[C@]12CCC(C)(C)C[C@H]1C1=CC[C@@H]3[C@@]4(C)CC(C=O)=C(O)C(C)(C)[C@@H]4CC[C@@]3(C)[C@]1(C)CC2` returned an EC50 greater than 25 µM. Further, the IC50 in test [2] was greater than 25 µM.
`COC(=O)[C@]12CCC(C)(C)C[C@H]1C1=CC[C@@H]3[C@@]4(C)C=C(C(=O)O)C(=O)C(C)(C)[C@@H]4CC[C@@]3(C)[C@]1(C)CC2` came in with an EC50 in test [1] of 2.45 µM. This compound gave a half-maximal inhibitory concentration (IC50) in test [2] of 25.7 µM.
`COC(=O)[C@]12CCC(C)(C)C[C@H]1C1=CC[C@@H]3[C@@]4(C)C=C(C#N)C(=O)C(C)(C)[C@@H]4CC[C@@]3(C)[C@]1(C)CC2` gave an EC50 in test [1] of 1.1 µM.
In test [1], `COC(=O)[C@]12CCC(C)(C)C[C@H]1C1=CC[C@@H]3[C@@]4(C)C=C(c5ccc(OC)cc5)C(=O)C(C)(C)[C@@H]4CC[C@@]3(C)[C@]1(C)CC2` registered an EC50 greater than 25 µM. In test [2], this compound showed an IC50 greater than 25 µM.
Compound `COC(=O)[C@]12CCC(C)(C)C[C@H]1[C@H]1C(=O)C=C3[C@@]4(C)C=C(C#N)C(=O)C(C)(C)[C@@H]4CC[C@@]3(C)[C@]1(C)CC2` [CDDO-Me, 2] gave an EC50 in test [1] of 0.06 µM.
Take `CC1(C)CC[C@]2(C(=O)O)CC[C@]3(C)C(=CC[C@@H]4[C@@]5(C)CC[C@H](O)C(C)(C)[C@@H]5CC[C@]43C)[C@@H]2C1` [Oleanolic acid (OA)(Compound 1)]: in test [2], the half-maximal inhibitory concentration (IC50) was greater than 50 µM.
